The nature of data set [1]: Half-life by UV spectrophotometry. The data set is classed as ADME. As to conditions: for half-life: read-out: Stability (converted). In a few lines:
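Chemical stability in solution: about 10^-4 M compound in 0.07 M phosphate buffer, pH 7.4, held at 37 °C. Decay followed by UV spectrophotometry; half-life reported in hours.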

In data set [2] the test system is Providencia rettgeri. Kind of data set: In vitro antibacterial activity against Providencia rettgeri (A22424). It counts as functional. In a few lines: (§1)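 Broth microdilution MIC in Nutrient Broth with a final inoculum of 5.0 × 10^5 CFU/mL. Trays incubated 18 h at 35 °C. MIC taken as the lowest antibiotic concentration inhibiting bacterial growth, in µg/mL.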

Another data set relates to Staphylococcus aureus. Kind of data set: In vitro antibacterial activity against Staphylococcus aureus (A9537). The data set is classed as functional. In a few lines: as §1
Data set [3] deals with Escherichia coli. Kind of data set: In vitro antibacterial activity against Escherichia coli (A15119). It counts as functional. In a few lines:
as §1

Another data set deals with Enterobacter cloacae. Kind of data set: In vitro antibacterial activity against Enterobacter cloacae (A9659). The data set is classed as functional. In a few lines: as §1
Data set [4] deals with Klebsiella pneumoniae. Kind of data set: In vitro antibacterial activity against Klebsiella pneumoniae (A9664). The data set is classed as functional. In a few lines:
as §1

Another data set relates to Enterococcus faecalis. Kind of data set: In vitro antibacterial activity against Streptococcus faecalis (A20688). The data set is classed as functional. In a few lines: (§2)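 Streptococcal MIC by broth microdilution in Todd-Hewitt Broth with a final inoculum of 5.0 × 10^5 CFU/mL. Trays incubated 18 h at 35 °C. Endpoint is the lowest concentration preventing growth, in µg/mL.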

The subject of data set [5] is Pseudomonas aeruginosa. As to the kind of experiment: In vitro antibacterial activity against Pseudomonas aeruginosa (A9843). It counts as functional. In a few lines:
as §1

The test system of the next data set is Proteus vulgaris. Kind of data set: In vitro antibacterial activity against Proteus vulgaris (A21559). It counts as functional. In a few lines:
as §1

Another data set has as its system Mus musculus. Kind of data set: Protective dose when administered orally for 50 percent of the mice tested. Mice were treated twice, at 0 and 2 hour after infection with Escherichia coli. It counts as functional. To be noted: po, read-out: PD50. In a few lines: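 Mice infected with E. coli and given test agent orally twice, at 0 and 2 h after infection. PD50 is the dose protecting 50% of animals, expressed as mg/kg per dose.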

In the next data set the test system is Streptococcus pneumoniae. As to the kind of experiment: In vitro antibacterial activity against Streptococcus pneumoniae (A9585). The data set is classed as functional. In a few lines:
as §2

The test system of another data set is Streptococcus pyogenes. Kind of data set: In vitro antibacterial activity against Streptococcus pyogenes (A9604). It counts as functional. In a few lines: as §2
For data set [6], the system named is Escherichia coli. Kind of data set: In vitro evaluation for the antibacterial activity […] in e) Escherichia coli (A15119). It counts as functional.
The subject of data set [7] is Klebsiella pneumoniae. As to the kind of experiment: In vitro evaluation for the antibacterial activity […] in Klebsiella pneumoniae (A9664). The data set is classed as functional.
Data set [8] has as its system Providencia rettgeri. As to the kind of experiment: IIn vitro antibacterial activity against Providencia rettgeri (A22424). It counts as functional. In a few lines:
as §1

Data set [9] deals with Pseudomonas aeruginosa. As to the kind of experiment: In vitro evaluation for the antibacterial activity […] in Pseudomonas aeruginosa (A9843). The data set is classed as functional.
Where [10] appears, read: Providencia rettgeri, read-out: MIC.
Setting [11] is: Pseudomonas aeruginosa, read-out: MIC.
Where [12] appears, read: Streptococcus pyogenes, read-out: MIC.

From ChEMBL document CHEMBL1125400, “Synthesis and antibacterial activity of some novel 6-methyl- and 6-propenyl-substituted carbapenems” (J Med Chem, 1992) come the findings set out here.

Values after ≈ are worked out from the molar mass of the structure shown. Values joined by “and” are separate entries in the source; they are usually repeats but may differ in a detail not shown here. Equal entries are not always repeated.

As for `C[C@H]1C(SCc2ccccn2)=C(C(=O)O)N2C(=O)[C@H](/C=C/CNc3ccccc3)[C@@H]12`, in [1], the half-life was 35 h. Also, the MIC in the data set on Providencia rettgeri [2] (setting [10]) was 64 µg/mL (≈ 152 µM); in the data set with Staphylococcus aureus it was 0.25 µg/mL (≈ 0.593 µM); against Escherichia coli [3], 32 µg/mL (≈ 75.9 µM); against Enterobacter cloacae it was 64 µg/mL (≈ 152 µM); with Klebsiella pneumoniae [4] it was 64 µg/mL (≈ 152 µM); with Enterococcus faecalis it was over 64 µg/mL. The MIC in the data set on Pseudomonas aeruginosa [5] (setting [11]) and against Proteus vulgaris was 64 µg/mL (≈ 152 µM) in each case.

For the molecule `C[C@@H](O)[C@H]1C(=O)N2C(C(=O)O)=C(SCc3cccnc3)[C@H](C)[C@H]12`, the half-life in data set [1] is 65 h. The MIC was 16 µg/mL (≈ 47.8 µM) in the data set on Providencia rettgeri [2] (setting [10]); 0.016 µg/mL (≈ 0.0478 µM) in the data set on Streptococcus pneumoniae; 0.016 µg/mL (≈ 0.0478 µM) against Staphylococcus aureus; 0.016 µg/mL (≈ 0.0478 µM) in the data set on Escherichia coli [3]; 0.13 µg/mL (≈ 0.389 µM) in the data set on Enterobacter cloacae; 0.016 µg/mL (≈ 0.0478 µM) in the data set on Streptococcus pyogenes (setting [12]). For the same molecule, the MIC against Klebsiella pneumoniae [4] is 0.13 µg/mL (≈ 0.389 µM); with Enterococcus faecalis it was 2 µg/mL (≈ 5.98 µM); with Pseudomonas aeruginosa [5] (setting [11]), 125 µg/mL (≈ 374 µM); in the data set with Proteus vulgaris it was 0.03 µg/mL (≈ 0.0897 µM). For the same molecule, the ED50 in the data set on Mus musculus came to 17 mg/kg.

With `C[C@@H](N)[C@H]1C(=O)N2C(C(=O)O)=C(SCc3cccnc3)[C@H](C)[C@H]12`, the half-life in [1] was 3 h. Further, the MIC in the data set with Providencia rettgeri [2] (setting [10]) is 2 µg/mL (≈ 6 µM); against Streptococcus pneumoniae it was 4 µg/mL (≈ 12 µM); against Staphylococcus aureus it was 2 µg/mL (≈ 6 µM); in the data set with Enterobacter cloacae it was 0.06 µg/mL (≈ 0.18 µM); in the data set with Streptococcus pyogenes (setting [12]), 4 µg/mL (≈ 12 µM); against Escherichia coli [6] it was 0.03 µg/mL (≈ 0.09 µM). For the same molecule, the minimal inhibitory concentration (MIC) in the data set on Klebsiella pneumoniae [4] was 0.13 µg/mL (≈ 0.39 µM); in the data set with Enterococcus faecalis, 63 µg/mL (≈ 189 µM); with Pseudomonas aeruginosa [5] (setting [11]), 1 µg/mL (≈ 3 µM); with Proteus vulgaris it was 0.016 µg/mL (≈ 0.048 µM). The ED50 with Mus musculus was 8 mg/kg.

Molecule `C=CC(O)[C@H]1C(=O)N2C(C(=O)O)=C(SCc3ccccn3)[C@H](C)[C@H]12` (stereo partly specified) gave a Stability in data set [1] of 72 h. For the same molecule, the half-life in [1] is 72 h. The MIC against Providencia rettgeri [2] was 2 µg/mL (≈ 5.77 µM); in the data set on Providencia rettgeri [2] (setting [10]), 2 µg/mL (≈ 5.77 µM); in the data set on Streptococcus pyogenes it was 0.25 µg/mL and 0.56 µg/mL; in the data set with Pseudomonas aeruginosa [5], 125 µg/mL (≈ 361 µM); in the data set on Pseudomonas aeruginosa [5] (setting [11]), 125 µg/mL (≈ 361 µM).

For `C[C@H]1C(SCc2cccnc2)=C(C(=O)O)N2C(=O)[C@H](CO)[C@@H]12`, the half-life in data set [1] is 45 h. Also, the ED50 in the data set with Mus musculus turned out to be 7 mg/kg. Further, the MIC was found to be 0.002 µg/mL (≈ 0.00624 µM) against Streptococcus pneumoniae; 0.008 µg/mL (≈ 0.025 µM) in the data set with Staphylococcus aureus; 0.06 µg/mL (≈ 0.187 µM) in the data set on Enterobacter cloacae; 0.004 µg/mL (≈ 0.0125 µM) in the data set on Streptococcus pyogenes (setting [12]); 0.016 µg/mL (≈ 0.0499 µM) against Escherichia coli [6]; 4 µg/mL (≈ 12.5 µM) against Enterococcus faecalis. Further, the MIC worked out at 0.06 µg/mL (≈ 0.187 µM) against Klebsiella pneumoniae [7], 125 µg/mL (≈ 390 µM) in the data set on Pseudomonas aeruginosa [5] (setting [11]), 0.13 µg/mL (≈ 0.406 µM) with Proteus vulgaris and 0.5 µg/mL (≈ 1.56 µM) with Providencia rettgeri [8].

For the molecule `C[C@H]1C(SCc2cccnc2)=C(C(=O)O)N2C(=O)[C@H](CN)[C@@H]12`, the half-life in [1] was 1.5 h. Also, the minimal inhibitory concentration (MIC) in the data set with Providencia rettgeri [2] (setting [10]) was determined as 0.25 µg/mL (≈ 0.783 µM); in the data set with Streptococcus pneumoniae, 0.5 µg/mL (≈ 1.57 µM); in the data set with Staphylococcus aureus, 0.5 µg/mL (≈ 1.57 µM); in the data set on Enterobacter cloacae, 0.016 µg/mL (≈ 0.0501 µM); in the data set with Streptococcus pyogenes (setting [12]) it was 0.5 µg/mL (≈ 1.57 µM); against Escherichia coli [6] it was 0.008 µg/mL (≈ 0.025 µM). The MIC against Klebsiella pneumoniae [4] was found to be 0.03 µg/mL (≈ 0.0939 µM); with Enterococcus faecalis it was 125 µg/mL (≈ 391 µM); with Pseudomonas aeruginosa [5] (setting [11]), 1 µg/mL (≈ 3.13 µM); against Proteus vulgaris, 0.016 µg/mL (≈ 0.0501 µM). In addition, the ED50 in the data set with Mus musculus is over 25 mg/kg.

As to `C[C@H]1C(SCc2ccccn2)=C(C(=O)O)N2C(=O)[C@H](/C=C/CO)[C@@H]12`, in data set [1], the half-life is 21 h. For the same molecule, the MIC amounted to 16 µg/mL (≈ 46.2 µM) in the data set with Providencia rettgeri [2] (setting [10]); 0.13 µg/mL (≈ 0.375 µM) with Streptococcus pneumoniae; 1 µg/mL (≈ 2.89 µM) against Staphylococcus aureus; 8 µg/mL (≈ 23.1 µM) with Escherichia coli [3]; 32 µg/mL (≈ 92.4 µM) against Enterobacter cloacae; 0.06 µg/mL (≈ 0.173 µM) with Streptococcus pyogenes (setting [12]). Besides, the minimum inhibitory concentration (MIC) with Klebsiella pneumoniae [4] was 16 µg/mL (≈ 46.2 µM); with Enterococcus faecalis, 125 µg/mL (≈ 361 µM); with Pseudomonas aeruginosa [5] (setting [11]) it was 125 µg/mL (≈ 361 µM); with Proteus vulgaris, 8 µg/mL (≈ 23.1 µM).

`C[C@H]1C(SCc2ccccn2)=C(C(=O)O)N2C(=O)[C@H](/C=C/CN=[N+]=[N-])[C@@H]12`: in data set [1], the half-life was 21 h. Besides, the MIC worked out at 32 µg/mL (≈ 86.2 µM) in the data set on Providencia rettgeri [2] (setting [10]); 0.03 µg/mL (≈ 0.0808 µM) against Streptococcus pneumoniae; 0.06 µg/mL (≈ 0.162 µM) in the data set with Staphylococcus aureus; 8 µg/mL (≈ 21.5 µM) in the data set on Escherichia coli [3]; 32 µg/mL (≈ 86.2 µM) against Enterobacter cloacae; 0.03 µg/mL (≈ 0.0808 µM) with Streptococcus pyogenes (setting [12]). Moreover, the MIC amounted to 16 µg/mL (≈ 43.1 µM) in the data set with Klebsiella pneumoniae [4], 32 µg/mL (≈ 86.2 µM) against Enterococcus faecalis, 8 µg/mL (≈ 21.5 µM) in the data set with Proteus vulgaris and 125 µg/mL (≈ 337 µM) with Pseudomonas aeruginosa [9].
